The values that follow come from ChEMBL document CHEMBL1131039, “Styrylquinoline derivatives: a new class of potent HIV-1 integrase inhibitors that block HIV-1 replication in CEM cells” (J Med Chem, 1998).

Structures are written as SMILES.

A word on the IC50: it is the concentration at which inhibition is half-maximal. As a reminder, the IC25 is the concentration needed for an effect of 25%. A word on the IC90: it is the point of the concentration-response curve where the effect stands at 90%.

Assay [1] relates to CCRF-CEM. As to the kind of experiment: (§1) Cytotoxicity (TC90) was measured by MTT transformation assay. The format is functional, Homo sapiens. (Tetrazolium assays rely on reduction of a dye to a coloured formazan, in cell work by metabolically active cells.)
The subject of assay [2] is CCRF-CEM. As to the kind of experiment: Cytotoxicity (TC50) was measured by MTT transformation assay. The following applies: Homo sapiens, read-out: TC50 (the source's name). The format is functional.
The test system of assay [3] is Human immunodeficiency virus 1. As to the kind of experiment: Effect upon disintegration catalyzed by the deletion mutant. The format is functional.
In assay [4] the target is T1, Human immunodeficiency virus type 1 integrase (Human immunodeficiency virus 1, UniProt Q7ZJM1). The assay can be described thus: HIV integrase inhibitory potency was evaluated as IC50 on 3' processing of target DNA.
Assay [5] addresses T1, Human immunodeficiency virus type 1 integrase. As to the kind of experiment: In vitro anti-HIV integrase activity against 3' processing of target plasmid. Put shortly: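 Buffer: 20 mM Tris pH 7.2, 30 mM NaCl, 10% glycerol, 10 mM DTT, 0.01% NP40 and 10 mM MnCl2. Compounds were tested over a concentration range, and IC50 was taken for inhibition of 3'-processing.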
For assay [6] the target is unchanged. The assay can be described thus: In vitro anti-HIV integrase activity against integration (strand transfer) of target plasmid.
The test system of assay [7] is CCRF-CEM. The assay can be described thus: Antiviral activity was measured as IC25 by calculating amount of virus present in CEM cells by beta-galactosidase assay. Format: functional. The following applies: Homo sapiens. In outline: (§2)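 HIV-1 PLN4-3 (cell-free virus from CEM transfection) infection of CEM cells (RPMI-1640, 10% FCS), triplicate wells. Virus removed at 2 h, compounds in DMSO added in fresh medium at increasing concentrations. Supernatants taken at 72 h and used to infect HeLaCD4+-β-gal (P4) cells for 24 h. Lysate incubated with CPRG for 1 h, read at 570 nm. Average of three experiments.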

For assay [8], the system named is CCRF-CEM. The assay can be described thus: Antiviral activity was measured as IC50 by calculating amount of virus present in CEM cells by beta-galactosidase assay. Format: functional, cell-based. The following applies: Homo sapiens. Put shortly: as §2
Assay [9] deals with CCRF-CEM. The assay can be described thus: Toxicity was measured by MTT assay after 72 hours at 100 uM. Format: functional, Homo sapiens. In outline:
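Infected CEM cells exposed to compounds (in DMSO) at 100 μM; viability after 72 h by MTT. MTT (7.5 mg/mL in phosphate buffer) added per well, 4 h at 37 °C under CO2. Formazan dissolved in 10% SDS, 10 mM HCl, absorbance at 570 nm. Average of three experiments.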

For assay [10], the system named is CCRF-CEM. As to the kind of experiment: Antiviral activity was measured as IC50 by calculating amount of virus present in CEM cells by P4 infection. The format is functional, cell-based. The following applies: Homo sapiens. Put shortly: as §2
Assay [11] concerns CCRF-CEM. As to the kind of experiment: Toxicity was measured by MTT assay after 120 hours at 100 uM. Format: functional, Homo sapiens. Put shortly: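 Infected CEM cells exposed to compounds at 100 μM; viability assessed 120 h after infection by MTT transformation assay (formazan solubilized in SDS/HCl, absorbance at 570 nm).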
In assay [12] the test system is CCRF-CEM. As to the kind of experiment: Antiviral activity was measured as IC90 by calculating amount of virus present in CEM cells by P4 infection. The format is functional. The following applies: Homo sapiens. Put shortly: as §2
Assay [13] deals with CCRF-CEM. As to the kind of experiment: Antiviral activity was measured as IC90 by calculating amount of virus present in CEM cells by beta-galactosidase assay. Format: functional. The note with it: Homo sapiens. In outline: as §2
Assay [14] has as its system CCRF-CEM. Described as §1. The format is functional. The note with it: Homo sapiens.
The subject of assay [15] is CCRF-CEM. The assay can be described thus: Antiviral activity was measured as IC50 by calculating amount of virus present in CEM cells by P24 ELISA test. Format: functional, cell-based. The following applies: Homo sapiens. Put shortly:
(§3)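 Same CEM/HIV-1 PLN4-3 infection scheme: virus washed off after 2 h, compound in DMSO added in fresh medium, supernatants harvested 72 h post-infection. Viral load measured as virion-associated p24 antigen by ELISA in the culture supernatants.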

In assay [16] the test system is CCRF-CEM. As to the kind of experiment: Antiviral activity was measured as IC90 by calculating amount of virus present in CEM cells by P24 ELISA test. The format is functional. The following applies: Homo sapiens. Put shortly:
as §3

T1 sequence (Q7ZJM1 whole entry): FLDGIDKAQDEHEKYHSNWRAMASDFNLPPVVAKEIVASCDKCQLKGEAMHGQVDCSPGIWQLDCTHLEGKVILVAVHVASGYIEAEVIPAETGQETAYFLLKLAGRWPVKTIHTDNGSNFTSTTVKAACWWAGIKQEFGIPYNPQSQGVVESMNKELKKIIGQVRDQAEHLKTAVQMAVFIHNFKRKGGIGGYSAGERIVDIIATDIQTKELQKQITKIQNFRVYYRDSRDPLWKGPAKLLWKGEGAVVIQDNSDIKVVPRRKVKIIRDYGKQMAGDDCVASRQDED

With `N#Cc1ccc2ccc(/C=C/c3ccc(O)c(O)c3)nc2c1O`, the TC90 in the assay with CCRF-CEM [1] worked out at 56.3 µM. In the assay on CCRF-CEM [2], the CC50 turned out to be 6.2 µM. Moreover, the IC50 worked out at 3600 nM in [3] (Human immunodeficiency virus 1) and 3 µM in assay [4].
For the compound `Cc1ccc2cccc(O)c2n1` [8-HYDROXY QUINALDINE], the IC50 in assay [5] and in assay [6] was > 100 µM each time.
As for `Oc1ccc(/C=C/c2ccc3cccc(O)c3n2)cc1O`, the IC25 in the assay with CCRF-CEM [7] was 1.2 µM. Further, the IC50 is 3.6 µM with CCRF-CEM [8], 2500 nM in [3] (Human immunodeficiency virus 1), 7.4 µM in assay [4] and 2.4 µM in assay [6]. In the assay with CCRF-CEM [1], this compound yielded a TC90 of 71 µM. Moreover, in the assay with CCRF-CEM [9], the Toxicity was 99%. The CC50 in the assay on CCRF-CEM [2] came to 8.1 µM.
Turning to `O=C(O)c1ccc2ccc(/C=C/c3ccc(O)c(O)c3)nc2c1O`, in the assay with CCRF-CEM [7], the IC25 was 0.46 µM. Also, the IC50 is 1300 nM in the assay on CCRF-CEM [10], 900 nM in assay [3], 2.4 µM in assay [4] and 1 µM in assay [6]. In the assay with CCRF-CEM [1], the TC90 is >100 µM. For the same compound, the figures for the Toxicity in the assay on CCRF-CEM [11] and with CCRF-CEM [9] were <10% and 0%, respectively. In addition, the concentration for an effect of 90% (IC90) with CCRF-CEM [12] was 12.3 µM.
Turning to `O=[N+]([O-])c1cccc2ccc(/C=C/c3ccc(O)c(O)c3)nc12`, the IC50 in assay [4] and in [6] was > 100 µM each time.
`Oc1ccc(/C=C/c2ccc3ccc(/C=C/c4ccc(O)c(O)c4)c(O)c3n2)cc1O`: the results for the IC50 in [4] and in assay [6] were 2.2 µM and 3.4 µM, respectively.
Take `O=C(O)c1ccc2ccc(/C=C/c3cc(O)c(O)c(O)c3)nc2c1O` [listing 1 of 2 here]: the IC25 in the assay with CCRF-CEM [7] is 0.4 µM. Besides, the 50% inhibitory concentration (IC50) is 1.2 µM in the assay on CCRF-CEM [8], 240 nM in assay [3] (Human immunodeficiency virus 1), 0.3 µM in assay [4] and 0.4 µM in assay [6]. Also, the TC90 in the assay with CCRF-CEM [1] came out at 93.3 µM. This compound also showed a Toxicity in the assay on CCRF-CEM [9] of 100%. For the same compound, the CC50 with CCRF-CEM [2] amounted to 10.7 µM. In addition, the IC90 in the assay with CCRF-CEM [13] is 10.7 µM.
As for `Oc1cccc2ccc(/C=C/c3ccc4cccc(O)c4n3)nc12`, the IC50 in [4] was > 100 µM.
For `CC(=O)Oc1cccc2ccc(/C=C/c3ccccc3)nc12`, the IC50 in assay [4] and in assay [6] was > 100 µM in each case.
For `Oc1cccc2ccc(/C=C/c3ccccc3)nc12`, the CC50 in the assay with CCRF-CEM [2] was determined as 50.1 µM. Besides, the TC90 with CCRF-CEM [14] is > 100 µM. The half-maximal inhibitory concentration (IC50) in [4] and in assay [6] was > 100 µM throughout.
On to `O=C(O)c1cc(/C=C/c2ccc3ccc(C(=O)O)c(O)c3n2)ccc1O`, for which, in the assay on CCRF-CEM [7], the 25% effect concentration (IC25) was 20.9 µM. Moreover, the IC50 was 62 µM in the assay on CCRF-CEM [8], 600 nM in assay [3] (Human immunodeficiency virus 1), 2.7 µM in [4] and 0.6 µM in assay [6]. The TC90 with CCRF-CEM [1] was >100 µM. Also, the Toxicity in the assay with CCRF-CEM [11] and with CCRF-CEM [9] was 0% throughout. Moreover, the CC50 in the assay with CCRF-CEM [2] is > 100 µM. In addition, in the assay with CCRF-CEM [13], the IC90 was > 100 µM.
As to `Cc1ccc2cccc(OC(=O)/C=C/c3ccc(O)c(O)c3)c2n1`, the IC50 in [4] and in assay [6] was > 100 µM in each case.
For `Nc1cccc2ccc(/C=C/c3ccc(O)c(O)c3)nc12`, the concentration for half-maximal inhibition (IC50) in assay [4] and in [6] was > 100 µM in each case.
With `COc1ccc(/C=C/C(=O)Oc2cccc3ccc(C)nc23)cc1OC`, the IC50 in assay [4] and in assay [6] was > 100 µM each time.
As to `O=C(O)c1ccc2ccc(/C=C/c3ccc(O)cc3O)nc2c1O`, the IC25 in the assay with CCRF-CEM [7] was 26.3 µM. Further, the IC50 was 79.8 µM in the assay with CCRF-CEM [8], 2500 nM in assay [3] (Human immunodeficiency virus 1), 3.7 µM in assay [4] and 2.8 µM in [6]. Also, the TC90 in the assay on CCRF-CEM [1] is >100 µM. Also, the Toxicity in the assay with CCRF-CEM [11] was <10%; with CCRF-CEM [9], 0%. In addition, in the assay on CCRF-CEM [2], the CC50 is > 100 µM. Moreover, the IC90 in the assay with CCRF-CEM [13] is > 100 µM.
On to `CC(=O)Oc1ccc(/C=C/c2ccc3cccc(OC(C)=O)c3n2)cc1OC(C)=O`, for which the IC50 in [4] and in [6] was > 100 µM throughout.
In assay [4], `O=C(O)c1ccc2ccc(/C=C/c3cc(O)c(O)c(O)c3)nc2c1O` [listing 2 of 2 here] had an IC50 of 0.26 µM.
In the case of `Oc1ccc(/C=C/c2ccc3ccccc3n2)cc1O`, in the assay with CCRF-CEM [2], the CC50 worked out at 12.3 µM. For the same compound, the TC90 in the assay with CCRF-CEM [14] was found to be 100 µM. Moreover, in [4], the IC50 is > 100 µM.
Consider `Cc1ccc2ccc(C(=O)O)c(O)c2n1`, for which the IC25 with CCRF-CEM [7] is > 100 µM. Besides, the IC50 was > 100 µM in the assay with CCRF-CEM [8], > 100 µM in assay [4] and 114 µM in [6]. Further, the TC90 with CCRF-CEM [1] is >100 µM. Also, in the assay with CCRF-CEM [9], the Toxicity is on record as 0%. In the assay with CCRF-CEM [2], the CC50 is > 100 µM. For the same compound, the IC90 with CCRF-CEM [13] is > 100 µM.
`O=C([O-])c1ccc2ccc(/C=C/c3ccc(O)c(O)c3)nc2c1O.[Na+]`: the values for the half-inhibitory concentration (IC50) (with CCRF-CEM [15]; in [3] (Human immunodeficiency virus 1); in assay [4]) were 20 µM, 700 nM and 0.8 µM, respectively. Moreover, the TC90 with CCRF-CEM [1] was >100 µM. This compound came in with a Toxicity in the assay on CCRF-CEM [9] of 0%. The CC50 in the assay with CCRF-CEM [2] is > 100 µM. Besides, the IC90 with CCRF-CEM [16] was > 100 µM.
